# Activity calls are given as the source filed them. The rule behind the calls is not given here.
# What was measured:
# Micrococcus luteus [1] = experiment: Ratio of MBC to MIC against Micrococcus luteus MTCC 2470; format: functional
# Bacillus subtilis = experiment: Antibacterial activity against Bacillus subtilis MTCC 121 assessed as inhibition of bacterial growth incubated for 24 hrs by agar well diffusion method; format: functional; conditions: MTCC 121, 24 h
# In short: (§1)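 Strains from MTCC; inoculum at 0.5 McFarland spread on Mueller-Hinton agar; 6 mm wells loaded with compound over 125–0.97 µg/mL; ciprofloxacin positive control (same range), DMSO negative control. Plates held 24 h at 37 °C; MIC taken as lowest concentration giving a clear inhibition zone. Triplicate runs, mean MIC reported.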
# Escherichia coli [2] = experiment: Antibacterial activity against Escherichia coli MTCC 739 assessed as inhibition of bacterial growth incubated for 24 hrs by agar well diffusion method; format: functional; conditions: MTCC 739, 24 h; in short: as §1
# Candida albicans [3] = experiment: Antifungal activity against Candida albicans MTCC 3018 assessed as inhibition of fungal growth incubated for 24 hrs by agar well diffusion method; format: functional; conditions: MTCC 3018, 24 h
# In short: (§2)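 Candida strains from MTCC, pre-cultured and spread on Mueller Hinton agar. Wells received compound dissolved in 10% DMSO, 125–0.97 µg/mL; miconazole standard over the same range, DMSO negative control. After 24 h at 37 °C, MIC was read as the lowest concentration giving an inhibition zone. Duplicate experiments, means given.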
# Micrococcus luteus [4] = experiment: Bactericidal activity against Micrococcus luteus MTCC 2470 assessed as bacterial killing incubated for 24 hrs; format: functional; conditions: MTCC 2470, 24 h
# In short: (§3)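 Broth tube assay: compound at 0–125 µg/mL in Mueller Hinton broth, overnight culture added to 0.5 McFarland (1.5 × 10^8 cfu/mL), held 24 h at 37 °C. 10 µL from each tube plated on Mueller Hinton agar. MBC is the lowest concentration that kills the strain. Duplicates, means reported.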
# Staphylococcus aureus = experiment: Bactericidal activity against Staphylococcus aureus MTCC 96 assessed as bacterial killing incubated for 24 hrs; format: functional; conditions: MTCC 96, 24 h; in short: as §3
# Escherichia coli [5] = experiment: Bactericidal activity against Escherichia coli MTCC 739 assessed as bacterial killing incubated for 24 hrs; format: functional; conditions: MTCC 739, 24 h; in short: as §3
# Raoultella planticola [6] = experiment: Bactericidal activity against Klebsiella planticola MTCC 530 assessed as bacterial killing incubated for 24 hrs; format: functional; conditions: MTCC 530, 24 h; in short: as §3
# Pichia kudriavzevii = experiment: Antifungal activity against Candida krusei MTCC 3020 assessed as inhibition of fungal growth incubated for 24 hrs by agar well diffusion method; format: functional; conditions: MTCC 3020, 24 h; in short: as §2
# Candida albicans [7] = experiment: Fungicidal activity against Candida albicans MTCC 183 assessed as fungal killing incubated for 24 hrs; format: functional
# In short: (§4)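 Compound at 125–0.97 µg/mL in Mueller Hinton broth in microcentrifuge tubes, each Candida strain added, held 24 h at 37 °C. 10 µL of the treated suspension plated on Mueller Hinton agar and incubated a further 24 h at 37 °C. MFC is the lowest concentration that kills the strain. Duplicates, means reported.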
# Candida albicans [8] = experiment: Fungicidal activity against Candida albicans MTCC 227 assessed as fungal killing incubated for 24 hrs; format: functional; conditions: MTCC 227, 24 h; in short: as §4
# Candida albicans [9] = experiment: Fungicidal activity against Candida albicans MTCC 3018 assessed as fungal killing incubated for 24 hrs; format: functional; conditions: MTCC 3018, 24 h; in short: as §4
# Candida parapsilosis [10] = experiment: Fungicidal activity against Candida parapsilosis MTCC 1744 assessed as fungal killing incubated for 24 hrs; format: functional; conditions: Lodderomyces parapsilosis, MTCC 1744, 24 h; in short: as §4
# Candida albicans [11] = experiment: Ratio of MFC to MIC against Candida albicans MTCC 1637; format: functional
# Candida parapsilosis [12] = experiment: Ratio of MFC to MIC against Candida parapsilosis MTCC 1744; format: functional
# In short: (§5)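 MIC by agar well diffusion: Candida lawns on Mueller-Hinton agar, wells loaded with compound in 10% DMSO (125–0.97 µg/mL), 24 h at 37 °C, lowest concentration giving an inhibition zone. MFC: compound in Mueller-Hinton broth (125–0.97 µg/mL) with yeast, 24 h at 37 °C, 10 µL plated on agar, lowest killing concentration after 24 h. Ratio is MFC/MIC.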
# Pichia sporocuriosa = experiment: Ratio of MFC to MIC against Issatchenkia hanoiensis MTCC 4755; format: functional; in short: as §5
# Pseudomonas aeruginosa = experiment: Ratio of MBC to MIC for Pseudomonas aeruginosa MTCC 2453; format: functional
# Raoultella planticola [13] = experiment: Ratio of MBC to MIC for Klebsiella planticola MTCC 530; format: functional
# [14] = target: Lanosterol 14-alpha demethylase (Candida albicans (strain SC5314 / ATCC MYA-2876) (Yeast), UniProt P10613); experiment: Inhibition of CYP51 in Candida albicans MTCC 3017 assessed as reduction in ergosterol level incubated for 20 hrs by UV-visible spectrophotometry analysis
# Chain of Lanosterol 14-alpha demethylase (P10613 whole entry): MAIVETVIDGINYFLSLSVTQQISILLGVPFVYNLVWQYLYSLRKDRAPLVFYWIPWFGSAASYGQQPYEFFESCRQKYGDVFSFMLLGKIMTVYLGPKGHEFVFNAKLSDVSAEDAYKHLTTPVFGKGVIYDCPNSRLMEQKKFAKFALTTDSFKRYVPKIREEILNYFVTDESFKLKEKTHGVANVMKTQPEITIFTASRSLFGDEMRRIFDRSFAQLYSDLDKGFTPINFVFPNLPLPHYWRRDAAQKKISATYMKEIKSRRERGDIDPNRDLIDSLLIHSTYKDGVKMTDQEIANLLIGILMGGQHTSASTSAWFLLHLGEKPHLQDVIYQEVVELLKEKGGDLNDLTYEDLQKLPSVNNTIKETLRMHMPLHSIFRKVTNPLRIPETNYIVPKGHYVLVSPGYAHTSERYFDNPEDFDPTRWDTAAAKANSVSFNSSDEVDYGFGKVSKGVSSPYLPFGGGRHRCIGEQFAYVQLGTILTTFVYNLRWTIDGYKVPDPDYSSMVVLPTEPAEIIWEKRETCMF
# In short: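 Modified Breivik–Owades sterol method: Mueller Hinton broth with compound at 0, 2, 4, 8, 16 µg/mL, inoculated with single Candida colonies, shaken at 200 rpm for 20 h at 30 °C. Pellets washed and weighed, saponified in 25% alcoholic KOH for 70 min at 90 °C, sterols extracted into n-heptane, diluted 1:5 in ethanol and scanned at 230–310 nm. Triplicates.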
# Candida albicans [15] = experiment: Induction of ROS generation in Candida albicans MTCC 3017 assessed as accumulation of intracellular ROS level by measuring fluorescence intensity at 25 ug/ml after 24 hrs by DCFH-DA probe based fluorimetric assay; format: functional, organism-based
# In short: (§6)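 C. albicans MTCC 3017 biofilms grown 24 h at 37 °C in 96-well plates, then treated 24 h with compound at 0, 5, 10, 15, 20, 25 µg/mL; untreated cells served as control. Cells then loaded with 10 µM DCFH-DA for 24 h in the dark, and fluorescence read at 485 nm excitation and 535 nm emission. Triplicates.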
# Candida albicans [16] = experiment: Induction of ROS generation in Candida albicans MTCC 3017 assessed as accumulation of intracellular ROS level by measuring fluorescence intensity after 24 hrs by DCFH-DA probe based fluorimetric assay; format: functional, organism-based; in short: as §6
# Candida albicans [17] = experiment: Induction of ROS generation in Candida albicans MTCC 3017 assessed as accumulation of intracellular ROS level by measuring fluorescence intensity at 5 ug/ml after 24 hrs by DCFH-DA probe based fluorimetric assay; format: functional, organism-based; in short: as §6
MIC (Bacillus subtilis),MIC (Escherichia coli [2]),MIC (Candida albicans [3]),MIC (Pichia kudriavzevii),inhibition (INH) [14],Compound,Ratio (Micrococcus luteus [1]),MBC (Micrococcus luteus [4]),MBC (Staphylococcus aureus),MBC (Escherichia coli [5]),MBC (Raoultella planticola [6]),MFC (Candida albicans [7]),MFC (Candida albicans [8]),MFC (Candida albicans [9]),MFC (Candida parapsilosis [10]),Ratio (Candida albicans [11]),Ratio (Candida parapsilosis [12]),Ratio (Pichia sporocuriosa),Ratio (Pseudomonas aeruginosa),Ratio (Raoultella planticola [13]),Activity (Candida albicans [15]),other results
3.9 µg/mL,7.8 µg/mL,15.6 µg/mL,15.6 µg/mL,,COc1cc(/C=N/NC(=O)c2n[nH]c3c2Cc2ccccc2-3)ccc1O,2,15.6 µg/mL,7.8 µg/mL,15.6 µg/mL,7.8 µg/mL,inactive,15.6 µg/mL,31.2 µg/mL,31.2 µg/mL,2,2,2,2,2,,
7.8 µg/mL,3.9 µg/mL,7.8 µg/mL,15.6 µg/mL,Dose-dependent effect,COc1ccc2c(c1)Cc1c(C(=O)N/N=C/c3c(F)cc(F)cc3F)n[nH]c1-2,2,15.6 µg/mL,7.8 µg/mL,7.8 µg/mL,15.6 µg/mL,inactive,15.6 µg/mL,15.6 µg/mL,31.2 µg/mL,2,2,2,2,2,Active,Activity (Candida albicans [16]): Dose-dependent effect; Activity (Candida albicans [17]): Active
7.8 µg/mL,3.9 µg/mL,7.8 µg/mL,15.6 µg/mL,,O=C(N/N=C/c1ccc(O)cc1)c1n[nH]c2c1Cc1ccccc1-2,2,15.6 µg/mL,7.8 µg/mL,7.8 µg/mL,15.6 µg/mL,inactive,15.6 µg/mL,15.6 µg/mL,31.2 µg/mL,2,2,2,2,2,,
7.8 µg/mL,3.9 µg/mL,7.8 µg/mL,7.8 µg/mL,Dose-dependent effect,COc1ccc2c(c1)Cc1c(C(=O)N/N=C/c3ccc(O)c(OC)c3)n[nH]c1-2,2,7.8 µg/mL,7.8 µg/mL,7.8 µg/mL,7.8 µg/mL,,7.8 µg/mL,15.6 µg/mL,15.6 µg/mL,2,2,2,2,2,Active,"MFC (Candida albicans [7]; MTCC 183, 24 h): 31.2 µg/mL; Activity (Candida albicans [16]): Dose-dependent effect; Activity (Candida albicans [17]): Active"
7.8 µg/mL,3.9 µg/mL,15.6 µg/mL,15.6 µg/mL,,O=C(N/N=C/c1ccc(O)cc1)c1n[nH]c2c1Cc1cc(F)ccc1-2,2,15.6 µg/mL,7.8 µg/mL,7.8 µg/mL,15.6 µg/mL,inactive,15.6 µg/mL,31.2 µg/mL,31.2 µg/mL,2,2,2,2,2,,
